Experiments:
Assay type in all cases: functional
Eysarcoris [1] = experiment: Repellent activity against Eysarcoris ventralis assessed as reduction in number of bugs at 0.01 umol measured after 30 min
In short: (§1)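 Two-choice bottle assay. Sample dissolved in acetone, 50 μL applied to filter paper strip (5 × 40 mm); control strip got acetone only. Strips dried, each placed in a glass bottle joined to the apparatus. Twenty E. ventralis adults released, held at 10 °C under light; bugs per bottle counted after 30 min. Repellency calculated by formula; four repeats, average ± standard error.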

Eysarcoris [2] = experiment: Repellent activity against Eysarcoris ventralis assessed as reduction in number of bugs at 1 umol measured after 30 min; in short: as §1
Eysarcoris [3] = experiment: Repellent activity against Eysarcoris ventralis assessed as reduction in number of bugs at 0.1 umol measured after 30 min; in short: as §1
Eysarcoris [4] = experiment: Repellent activity against Eysarcoris ventralis assessed as reduction in number of bugs at 0.003 umol measured after 30 min; in short: as §1

| Structure (SMILES) | Repellency (Eysarcoris [1]) [%] | Repellency (Eysarcoris [2]) [%] | Repellency (Eysarcoris [3]) [%] | Repellency (Eysarcoris [4]) [%] |
| --- | --- | --- | --- | --- |
| CCC(=O)OCCCc1cocc1C | 20.5 | 89.3 | 58 | – |
| CC(=O)OCCCc1cocc1C | 7.3 | – | 90.2 | 10.7 |
| CCCC(=O)OCCCc1cocc1C | -19.4 | 96.4 | 51.8 | 19.5 |
| Cc1cocc1CCCOC(=O)c1ccccc1 | – | 40.7 | 5.3 | – |
| Cc1cocc1CCCO | – | 89.3 | 5.7 | – |
| c1ccc2ccccc2c1 [NAPHTHALENE] | 40.7 | 80.4 | 44.6 | – |

Source: ChEMBL document CHEMBL3046042, “3-(4-Methylfuran-3-yl)propan-1-ol: a white-spotted Stinkbug ( Eysarcoris ventralis ) repellent produced by an endophyte isolated from green foxtail” (2010)
